Converted amounts (≈) assume the structure as drawn.
Experiments:
Staphylococcus aureus [1] = experiment: Antibacterial activity against methicillin resistant Staphylococcus aureus clinical isolate 2 incubated […] by microdilution resazurin assay; assay type: functional
Staphylococcus aureus [2] = experiment: Antibacterial activity against methicillin resistant Staphylococcus aureus clinical isolate 5 incubated […] by microdilution resazurin assay; assay type: functional
[3] = Cytotoxicity against human WS1 cells by resazurin reduction assay; assay type: cell-based
In short: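 WS1 human fibroblast line; resazurin reduction test, slightly modified from an earlier method. Etoposide served as positive control.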

Staphylococcus aureus [4] = experiment: Antibacterial activity against Staphylococcus aureus ATCC 25923 incubated […] by microdilution resazurin assay; assay type: functional; conditions: Staphylococcus aureus, ATCC 25923; read-out: MIC
Staphylococcus aureus [5] = experiment: Antibacterial activity against methicillin resistant Staphylococcus aureus clinical isolate 7 incubated […] by microdilution resazurin assay; assay type: functional; conditions: Staphylococcus aureus, isolate 7; read-out: MIC
Staphylococcus aureus [6] = experiment: Antibacterial activity against methicillin resistant Staphylococcus aureus clinical isolate 9 incubated […] by microdilution resazurin assay; assay type: functional
Staphylococcus aureus [7] = experiment: Antibacterial activity against methicillin resistant Staphylococcus aureus clinical isolate 6 incubated […] by microdilution resazurin assay; assay type: functional
Staphylococcus aureus [8] = experiment: Antibacterial activity against methicillin resistant Staphylococcus aureus clinical isolate 1 incubated […] by microdilution resazurin assay; assay type: functional
Staphylococcus aureus [9] = experiment: Antibacterial activity against methicillin resistant Staphylococcus aureus clinical isolate 8 incubated […] by microdilution resazurin assay; assay type: functional
Staphylococcus aureus [10] = experiment: Antibacterial activity against methicillin resistant Staphylococcus aureus clinical isolate 3 incubated for 7 to 14 days by microdilution resazurin assay
Staphylococcus aureus [11] = experiment: Antibacterial activity against methicillin resistant Staphylococcus aureus clinical isolate 4 incubated for 7 to 14 days by microdilution resazurin assay
Staphylococcus aureus [12] = experiment: Antibacterial activity against methicillin resistant Staphylococcus aureus clinical isolate 10 incubated […] by microdilution resazurin assay; assay type: functional
[13] = Staphylococcus aureus, isolate 2, read-out: MIC
[14] = Staphylococcus aureus, isolate 5, read-out: MIC
[15] = Staphylococcus aureus, isolate 9, read-out: MIC
[16] = Staphylococcus aureus, isolate 6, read-out: MIC
[17] = Staphylococcus aureus, isolate 1, read-out: MIC
[18] = Staphylococcus aureus, isolate 8, read-out: MIC
[19] = Staphylococcus aureus, isolate 10, read-out: MIC

| Compound | MIC (Staphylococcus aureus [1]; [13]) [µM] | MIC (Staphylococcus aureus [2]; [14]) [µM] | IC50 ([3]; Homo sapiens, WS1) [µM] | MIC (Staphylococcus aureus [4]) [µM] | MIC (Staphylococcus aureus [5]) [µM] | MIC (Staphylococcus aureus [6]; [15]) [µM] | MIC (Staphylococcus aureus [7]; [16]) [µM] | MIC (Staphylococcus aureus [8]; [17]) [µM] | MIC (Staphylococcus aureus [9]; [18]) [µM] | MIC (Staphylococcus aureus [10]) [µM] | MIC (Staphylococcus aureus [11]) [µM] | MIC (Staphylococcus aureus [12]; [19]) [µM] | MIC (Staphylococcus aureus [2]) [µM] | IC50 [3] [µM] | MIC (Staphylococcus aureus [6]) [µM] | MIC (Staphylococcus aureus [7]) [µM] | MIC (Staphylococcus aureus [8]) [µM] | MIC (Staphylococcus aureus [9]) [µM] | MIC (Staphylococcus aureus [1]) [µM] | MIC (Staphylococcus aureus [12]) [µM] |
| --- | --- | --- | --- | --- | --- | --- | --- | --- | --- | --- | --- | --- | --- | --- | --- | --- | --- | --- | --- | --- |
| COc1ccc(CCC(=O)c2c(O)cc(O)c(C/C=C/c3ccc(O)cc3)c2O)cc1 | 25 (≈ 10.5 µg/mL) | 13 (≈ 5.47 µg/mL) | > 10 | > 50 | 25 (≈ 10.5 µg/mL) | 25 (≈ 10.5 µg/mL) | 25 (≈ 10.5 µg/mL) | 50 (≈ 21 µg/mL) | 25 (≈ 10.5 µg/mL) | 13 (≈ 5.47 µg/mL) | 13 (≈ 5.47 µg/mL) | 25 (≈ 10.5 µg/mL) |  |  |  |  |  |  |  |  |
| COc1ccc(CCC(=O)c2c(O)c(C/C=C/c3ccc(O)cc3)c(O)c3c2O[C@@H](c2ccc(O)cc2)[C@H](C/C=C/c2ccc(O)cc2)C3)cc1 (racemic) | 6 (≈ 4.11 µg/mL) | 13 (≈ 8.9 µg/mL) | > 10 | 13 (≈ 8.9 µg/mL) | 6 (≈ 4.11 µg/mL) | 13 (≈ 8.9 µg/mL) | 6 (≈ 4.11 µg/mL) | 6 (≈ 4.11 µg/mL) | 13 (≈ 8.9 µg/mL) | 3 (≈ 2.05 µg/mL) | 13 (≈ 8.9 µg/mL) | 13 (≈ 8.9 µg/mL) |  |  |  |  |  |  |  |  |
| O=C(CCc1ccc(O)cc1)c1c(O)cc(O)c2c1O[C@H](c1ccc(O)cc1)[C@@H](C/C=C/c1ccc(O)cc1)C2 | 3 (≈ 1.62 µg/mL) | 3 (≈ 1.62 µg/mL) | > 10 | 6 (≈ 3.23 µg/mL) | 3 (≈ 1.62 µg/mL) | 3 (≈ 1.62 µg/mL) | 3 (≈ 1.62 µg/mL) | 3 (≈ 1.62 µg/mL) | 3 (≈ 1.62 µg/mL) | 3 (≈ 1.62 µg/mL) | 3 (≈ 1.62 µg/mL) | 3 (≈ 1.62 µg/mL) |  |  |  |  |  |  |  |  |
| COc1ccc(CCC(=O)c2c(O)cc(O)c3c2OC(c2ccc(O)cc2)C(O)C3)cc1 (stereo in doubt; (-)-16) | 25 (≈ 10.9 µg/mL) |  | > 10 |  | 25 (≈ 10.9 µg/mL) | 50 (≈ 21.8 µg/mL) | 50 (≈ 21.8 µg/mL) | 50 (≈ 21.8 µg/mL) | > 50 | 25 (≈ 10.9 µg/mL) |  | 25 (≈ 10.9 µg/mL) | 13 (≈ 5.67 µg/mL) |  |  |  |  |  |  |  |
| O=C(CCc1ccccc1)c1c(O)c2c(c3c1OC(c1ccc(O)cc1)C(C/C=C/c1ccc(O)cc1)C3)OC(c1ccc(O)cc1)C(C/C=C/c1ccc(O)cc1)C2 (racemic; form 2) |  |  |  | > 50 |  |  |  |  |  |  |  |  |  | > 10 |  |  |  |  |  |  |
| O=C(CCc1ccccc1)c1c(O)cc(O)c2c1OC(c1ccc(O)cc1)C(O)C2 (stereo in doubt; (+)-15) |  |  |  | 25 (≈ 10.2 µg/mL) |  |  |  |  |  |  |  |  |  |  | 25 (≈ 10.2 µg/mL) | 25 (≈ 10.2 µg/mL) | 25 (≈ 10.2 µg/mL) | 25 (≈ 10.2 µg/mL) |  |  |
| O=C(CCc1ccccc1)c1c(O)c2c(c3c1O[C@@H](c1ccc(O)cc1)[C@H](C/C=C/c1ccc(O)cc1)C3)O[C@@H](c1ccc(O)cc1)[C@H](O)C2 (racemic) | 6 (≈ 4.02 µg/mL) | 6 (≈ 4.02 µg/mL) | > 10 | 6 (≈ 4.02 µg/mL) | 6 (≈ 4.02 µg/mL) | 6 (≈ 4.02 µg/mL) | 6 (≈ 4.02 µg/mL) | 6 (≈ 4.02 µg/mL) | 6 (≈ 4.02 µg/mL) | 6 (≈ 4.02 µg/mL) | 6 (≈ 4.02 µg/mL) | 6 (≈ 4.02 µg/mL) |  |  |  |  |  |  |  |  |
| COc1ccc(CCC(=O)c2c(O)cc(O)c3c2O[C@H](c2ccc(O)cc2)CC3)cc1 | > 50 | > 50 | > 10 | > 50 | > 50 | > 50 | > 50 | > 50 | > 50 | > 50 | > 50 | > 50 |  |  |  |  |  |  |  |  |
| COc1ccc(CCC(=O)c2c(O)cc(O)c3c2OC(c2ccc(O)cc2)C(O)C3)cc1 (stereo in doubt; (+)-16) |  |  |  | 25 (≈ 10.9 µg/mL) |  |  |  |  |  |  |  |  | >50 |  |  |  | >50 | 50 (≈ 21.8 µg/mL) | 50 (≈ 21.8 µg/mL) | >50 |
| COc1ccc(CCC(=O)c2c(O)c3c(c4c2O[C@@H](c2ccc(O)cc2)[C@H](C/C=C/c2ccc(O)cc2)C4)O[C@@H](c2ccc(O)cc2)[C@H](O)C3)cc1 (racemic) | 25 (≈ 17.5 µg/mL) | 13 (≈ 9.11 µg/mL) | > 10 | 50 (≈ 35 µg/mL) | 25 (≈ 17.5 µg/mL) | 25 (≈ 17.5 µg/mL) | 50 (≈ 35 µg/mL) | 25 (≈ 17.5 µg/mL) | 25 (≈ 17.5 µg/mL) | 25 (≈ 17.5 µg/mL) | 50 (≈ 35 µg/mL) | 25 (≈ 17.5 µg/mL) |  |  |  |  |  |  |  |  |
| COc1ccc(CCC(=O)c2c(O)c3c(c4c2OC(c2ccc(O)cc2)C(C/C=C/c2ccc(O)cc2)C4)OC(c2ccc(O)cc2)C(C/C=C/c2ccc(O)cc2)C3)cc1 (racemic) | > 50 | > 50 | > 10 | > 50 | > 50 | > 50 | > 50 | > 50 | > 50 | > 50 | > 50 | > 50 |  |  |  |  |  |  |  |  |
| O=C(CCc1ccccc1)c1c(O)cc2c(c1O)C[C@@H](C/C=C/c1ccc(O)cc1)[C@H](c1ccc(O)cc1)O2 (racemic) | > 50 | > 50 | > 10 | > 50 | > 50 | > 50 | > 50 | > 50 | > 50 | > 50 | > 50 | > 50 |  |  |  |  |  |  |  |  |
